We go through ten molecules from ChEMBL document CHEMBL5214971, “Multiple approaches to repurposing drugs for neuroblastoma” (Bioorg Med Chem, 2022).

Bounds are passed on as bounds.

The test system of data set [1] is SK-N-AS. Kind of data set: Anticancer activity against human SK-N-AS cells assessed as reduction in cell viability incubated for 48 hrs by resazurin dye based fluorescence assay. In kind it is functional. Summed up: (§1)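 Cells seeded at 1×10^4 cells/well in DMEM/Ham's F12 (1:1, L-glutamine, 15 mM HEPES) with 10% FBS, 37°C, 5% CO2. Compounds in DMSO, 50 μM then two-fold over 8 further dilutions to 0.195 μM; 0.5% DMSO final. 48 h exposure. Resazurin 0.0125 mg/ml final, read 3 h (HT1080) or 8 h (SH-SY5Y, SK-N-AS) at Ex 544/Em 590 nm. Inhibition relative to DMSO control; triplicates, ≥2 experiments.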

Data set [2] concerns SH-SY5Y. Kind of data set: Anticancer activity against human SH-SY5Y cells assessed as reduction in cell viability incubated for 48 hrs by resazurin dye based fluorescence assay. In kind it is functional. The gist of the method: as §1
Data set [3] can be described thus: Cytotoxicity against African green monkey Vero 76 cells assessed as reduction in cell viability. The note with it: African green monkey (Chlorocebus sabaeus). In kind it is toxicity, cell-based.
Data set [4] is described as follows: Cytotoxicity against human A549-ACE2 cells expressing ACE2 assessed as reduction in cell viability by CytoTox-Glo assay. In kind it is toxicity, cell-based.
Data set [5] has as its system HT-1080. Kind of data set: Anticancer activity against human HT-1080 cells assessed as reduction in cell viability incubated for 48 hrs by resazurin dye based fluorescence assay. The class given is functional. The settings on record: HT-1080, 48 h. The gist of the method: as §1
For data set [6], the target named is Maternal embryonic leucine zipper kinase (Homo sapiens) (UniProt Q14680). Kind of data set: Inhibition of MELK (unknown origin) at 1 uM by Adapta assay.
Maternal embryonic leucine zipper kinase (Homo sapiens), sequence (Q14680 whole entry, looked up): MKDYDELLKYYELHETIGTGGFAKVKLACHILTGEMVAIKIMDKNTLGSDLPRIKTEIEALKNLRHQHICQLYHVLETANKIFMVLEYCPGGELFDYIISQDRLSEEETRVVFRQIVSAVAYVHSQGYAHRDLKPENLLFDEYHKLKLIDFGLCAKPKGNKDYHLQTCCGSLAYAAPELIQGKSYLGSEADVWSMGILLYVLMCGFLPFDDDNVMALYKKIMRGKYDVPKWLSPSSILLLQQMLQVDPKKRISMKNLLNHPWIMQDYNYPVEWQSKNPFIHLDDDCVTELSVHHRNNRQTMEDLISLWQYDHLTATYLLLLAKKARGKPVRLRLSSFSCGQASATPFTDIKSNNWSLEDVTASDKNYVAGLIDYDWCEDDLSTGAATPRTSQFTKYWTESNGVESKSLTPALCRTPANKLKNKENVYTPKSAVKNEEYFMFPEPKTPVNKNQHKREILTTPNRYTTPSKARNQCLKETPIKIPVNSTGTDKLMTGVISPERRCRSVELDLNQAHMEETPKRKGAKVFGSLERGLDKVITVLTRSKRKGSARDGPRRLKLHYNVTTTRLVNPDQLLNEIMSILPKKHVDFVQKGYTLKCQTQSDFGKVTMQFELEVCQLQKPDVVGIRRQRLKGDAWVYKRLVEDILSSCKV
For data set [7], the target named is Calcium/calmodulin-dependent protein kinase type 1 (Homo sapiens) (UniProt Q14012). Kind of data set: Inhibition of CAMK1 (unknown origin) at 1 uM by Adapta assay.
Calcium/calmodulin-dependent protein kinase type 1 (Homo sapiens), sequence (Q14012 whole entry, looked up): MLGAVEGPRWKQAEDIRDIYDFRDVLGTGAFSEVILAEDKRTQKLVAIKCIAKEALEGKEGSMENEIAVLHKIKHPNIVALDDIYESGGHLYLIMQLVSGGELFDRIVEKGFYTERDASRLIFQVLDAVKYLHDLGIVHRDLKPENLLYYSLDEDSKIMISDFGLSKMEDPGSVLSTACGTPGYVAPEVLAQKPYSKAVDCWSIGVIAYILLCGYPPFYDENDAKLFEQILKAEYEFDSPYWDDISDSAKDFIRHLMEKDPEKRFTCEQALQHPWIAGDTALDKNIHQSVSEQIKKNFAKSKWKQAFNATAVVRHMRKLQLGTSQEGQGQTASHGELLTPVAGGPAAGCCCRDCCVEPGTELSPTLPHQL
For data set [8], the target named is Cathepsin D (Homo sapiens) (UniProt P07339). Kind of data set: Inhibition of cathepsin D (unknown origin) using MCA labelled GKPILFFRLK(Dnp)-D-R-NH as substrate at 200 uM preincubated for 15 mins followed by substrate addition and measured after 2 hrs by fluorometer analysis. The settings on record: time 135.0 min.
Cathepsin D (Homo sapiens), sequence (P07339 65-162 limits assumed): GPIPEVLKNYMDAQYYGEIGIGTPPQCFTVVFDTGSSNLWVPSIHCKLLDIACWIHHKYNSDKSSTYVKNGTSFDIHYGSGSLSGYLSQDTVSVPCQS
Cathepsin D (Homo sapiens), sequence (P07339 169-412 limits assumed): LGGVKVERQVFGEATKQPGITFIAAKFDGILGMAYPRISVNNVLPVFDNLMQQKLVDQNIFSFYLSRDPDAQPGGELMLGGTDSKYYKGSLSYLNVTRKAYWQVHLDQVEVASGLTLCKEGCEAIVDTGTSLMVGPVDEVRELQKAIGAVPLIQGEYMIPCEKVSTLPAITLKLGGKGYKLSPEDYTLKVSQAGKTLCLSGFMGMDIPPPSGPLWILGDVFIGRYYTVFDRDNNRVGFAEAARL
The nature of data set [9]: Cytotoxicity against human HeLa cells assessed as reduction in cell viability incubated for 48 hrs by CellTiter Glo assay. The class given is toxicity, cell-based.

Regarding `CCCCCCCCc1ccc(CCC(N)(CO)CO)cc1` [FINGOLIMOD], the IC50 in data set [1] was 6.11 µM; in [2], 4.71 µM.

`C[C@@H](Oc1cc(-c2cnn(C3CCNCC3)c2)cnc1N)c1c(Cl)ccc(F)c1Cl` [CRIZOTINIB]: the IC50 in [1] worked out at 12.1 µM; in data set [2], 0.92 µM.

On to `COc1ccc2nc3cc(Cl)ccc3c(Nc3cc(CN4CCCC4)c(O)c(CN4CCCC4)c3)c2n1` [PYRONARIDINE], for which the IC50 is 1.3 µM in data set [3]; greater than 10 µM in data set [4]; 4.23 µM in data set [5]; 3.45 µM in data set [1]; 1.7 µM in [2]. Also, the inhibition is 31% in data set [6], 35% in data set [7] and greater than 50% in data set [8]. For the same molecule, the 50% inhibitory concentration (IC50) at 48 h in data set [9] was found to be 3.1 µM.

With `COc1ccc2nc3cc(Cl)ccc3c(Nc3cc(CN4CCCC4)c(O)c(CN4CCCC4)c3)c2c1`, the half-maximal inhibitory concentration (IC50) in data set [5] was 13.8 µM; in data set [2], 9.7 µM.

With `CCN(CC)CCCC(C)Nc1c2ccc(Cl)cc2nc2ccc(OC)cc12` (centres undefined) [QUINACRINE], the half-maximal inhibitory concentration (IC50) in [5] is 29 µM; in data set [2], 8.57 µM.

With `COc1ccc2nc3cc(Cl)ccc3c(Nc3cc(CN(C)C)c(O)c(CN(C)C)c3)c2c1`, the IC50 in data set [5] is 6.09 µM; in data set [1], 5.4 µM; in [2], 3.41 µM.

Turning to `O=C(Nc1ccc([N+](=O)[O-])cc1Cl)c1cc(Cl)ccc1O` [NICLOSAMIDE], the IC50 in data set [1] came out at 2.33 µM; in data set [2], 0.87 µM.

`COc1ccc2nc3cc(Cl)ccc3c(Nc3ccc(O)c(CN4CCCC4)c3)c2c1`: the IC50 in [5] was 3.6 µM; in [1] it was 3.86 µM; in [2] it was 1.2 µM.

For `CN1CCN(c2ccc(C(=O)Nc3n[nH]c4ccc(Cc5cc(F)cc(F)c5)cc34)c(NC3CCOCC3)c2)CC1` [ENTRECTINIB], the 50% inhibitory concentration (IC50) in [1] is 4.47 µM; in data set [2] it was 1.6 µM.

Turning to `Cc1ccc(S(=O)(=O)/C=C/C#N)cc1`, the figures for the half-inhibitory concentration (IC50) in data set [1] and in [2] were 1.23 µM and 0.85 µM, respectively.
